The source of these data is ChEMBL document CHEMBL1143175, “Inactivation of human neutrophil elastase by 1,2,5-thiadiazolidin-3-one 1,1 dioxide-based sulfonamides” (Bioorg Med Chem, 2008).

The structures appear in SMILES notation. Active and inactive are the calls of the source. The rule behind the calls is not given here.

Assay [1] has as its target T1, Neutrophil elastase (Homo sapiens) (UniProt P08246).
T1 sequence (whole entry): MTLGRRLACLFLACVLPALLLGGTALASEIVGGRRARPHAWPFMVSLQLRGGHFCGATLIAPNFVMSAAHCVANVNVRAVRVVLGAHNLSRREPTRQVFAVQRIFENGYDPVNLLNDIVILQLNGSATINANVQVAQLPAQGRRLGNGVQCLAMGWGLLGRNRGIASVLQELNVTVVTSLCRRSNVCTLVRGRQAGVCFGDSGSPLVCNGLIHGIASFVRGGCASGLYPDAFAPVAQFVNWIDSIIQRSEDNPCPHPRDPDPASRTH
Put plainly: Ratio of Kinact to KI for human neutrophil elastase. The procedure, abridged: (§1)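 Human neutrophil elastase, progress curve method: 10 nM enzyme added to inhibitor plus 105 µM MeOSuc-Ala-Ala-Pro-Val p-nitroanilide in 0.1 M HEPES/0.5 M NaCl, pH 7.25, 2.5% DMSO. Absorbance followed at 410 nm for 10 min and fitted to the progress curve equation. Apparent second-order constants kinact/KI determined in duplicate.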

Assay [2] addresses T2, Myeloblastin (Homo sapiens) (UniProt P24158).
T2 sequence (whole entry): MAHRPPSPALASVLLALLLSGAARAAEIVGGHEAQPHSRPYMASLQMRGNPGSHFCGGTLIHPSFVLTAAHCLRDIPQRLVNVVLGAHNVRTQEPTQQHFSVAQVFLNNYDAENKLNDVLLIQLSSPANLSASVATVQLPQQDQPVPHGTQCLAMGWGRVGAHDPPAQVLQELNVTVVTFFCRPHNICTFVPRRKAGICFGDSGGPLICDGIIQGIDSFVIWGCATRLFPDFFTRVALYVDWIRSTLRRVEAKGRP
Put plainly: Ratio of Kinact to KI for human PR3. The procedure, abridged:
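Human proteinase 3 (34.5 nM final) with inhibitor (8.6 µM final) and Boc-Ala-Ala-NVa-SBzl plus 5,5′-dithio-bis(2-nitrobenzoic acid) in 0.1 M HEPES/0.5 M NaCl, pH 7.25. Absorbance change monitored at 410 nm for 2 min; inhibitor:enzyme ratio 250.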

Assay [3] deals with T3, Cathepsin G (Homo sapiens) (UniProt P08311).
T3 sequence (whole entry): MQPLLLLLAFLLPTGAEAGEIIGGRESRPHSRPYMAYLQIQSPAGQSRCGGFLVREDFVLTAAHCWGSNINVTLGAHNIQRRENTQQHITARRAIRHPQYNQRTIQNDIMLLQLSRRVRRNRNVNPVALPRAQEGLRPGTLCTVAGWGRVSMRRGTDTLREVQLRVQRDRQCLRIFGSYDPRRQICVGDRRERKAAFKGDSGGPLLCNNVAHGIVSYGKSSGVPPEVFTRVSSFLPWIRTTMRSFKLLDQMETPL
Put plainly: Ratio of Kinact to KI for human cathepsin G. The procedure, abridged: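 Neutrophil cathepsin G incubated with inhibitor at an [I]/[E] ratio of 250 for 30 min. Substrate N-succinyl-Ala-Ala-Pro-Phe p-nitroanilide (85 mM stock in DMSO) then added, and absorbance monitored at 410 nm for 10 min.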

The species entered for assay [4] is Bos taurus. The experiment in a line: Inhibition of bovine trypsin. The following applies: TDE = time-dependent effect. The procedure, abridged:
(§2)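 Incubation method: bovine trypsin (5 µM final) incubated with excess inhibitor (0.125 mM final) in 0.025 M phosphate/0.1 M NaCl, pH 7.51, 1% DMSO, in a constant temperature bath. Aliquots taken over time, residual activity read with N-p-tosyl-Gly-Pro-Lys p-nitroanilide at 410 nm for 60 s. kobs from ln(v/v0) versus time, mean of two determinations, reported as kobs/[I].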

Assay [5] deals with T1, Neutrophil elastase (Homo sapiens). The experiment in a line: Inhibition of human neutrophil elastase. Conditions: TDE = time-dependent effect. The procedure, abridged: as §1
The species named for assay [6] is Bos taurus. Put plainly: Ratio of Kobs to [I] for bovine trypsin. The procedure, abridged: as §2

Regarding `CCCC1C(=O)N(CS(=O)(=O)N[C@H](Cc2ccccc2)C(=O)OC)S(=O)(=O)N1C` (some centres undefined), in assay [1], the Ratio was determined as 9760 M⁻¹ s⁻¹. For the same molecule, the outcome in assay [2] and in assay [3] was inactive. Moreover, the Activity entry (in the assay filed under Bos taurus [4]; in assay [5]) was “tde” each time.
Take `CCCC1C(=O)N(CS(=O)(=O)N[C@@H](CCCCN)C(=O)OC)S(=O)(=O)N1C` (some centres undefined): in assay [1], the Ratio was determined as 12900 M⁻¹ s⁻¹. Further, the result in assay [2] and in assay [3] was inactive. Besides, the Activity entry (in the assay listed under Bos taurus [4]; in assay [5]) was “tde” in each case.
Turning to `CCCC1C(=O)N(CS(=O)(=O)N[C@@H](CCCCNC(=O)OCc2ccccc2)C(=O)OC)S(=O)(=O)N1C` (some centres undefined), the Ratio in assay [1] was found to be 6900 M⁻¹ s⁻¹. The outcome in assay [2] and in assay [3] was inactive. Further, the Activity entry (in the assay listed under Bos taurus [4]; in assay [5]) was “tde” each time.
For the molecule `CCCC1C(=O)N(CS(=O)(=O)N[C@@H](COCc2ccccc2)C(=O)OC)S(=O)(=O)N1C` (some centres undefined), the values for the Ratio (in assay [1]; in the assay filed under Bos taurus [6]) were 16900 M⁻¹ s⁻¹ and 60, respectively. Also, the outcome in assay [2] and in assay [3] was inactive. The Activity entry (in the assay filed under Bos taurus [4]; in assay [5]) was “tde” in each case.
Regarding `CCCC1C(=O)N(CS(=O)(=O)N[C@@H](CO)C(=O)OC)S(=O)(=O)N1C` (some centres undefined), the Ratio in assay [1] was determined as 1100 M⁻¹ s⁻¹; in the assay filed under Bos taurus [6] it was 12. Further, the outcome in assay [2] and in assay [3] was inactive. Moreover, the Activity result (in the assay listed under Bos taurus [4]; in assay [5]) was “tde” throughout.
For the molecule `CCCC1C(=O)N(CS(=O)(=O)N[C@@H](Cc2ccccc2)C(=O)OC)S(=O)(=O)N1C` (some centres undefined), the Ratio in assay [1] came to 41800 M⁻¹ s⁻¹; in the assay listed under Bos taurus [6] it was 50. The result in assay [2] and in assay [3] was inactive. For the same molecule, the Activity result (in the assay filed under Bos taurus [4]; in assay [5]) was “tde” throughout.
Regarding `CCCC1C(=O)N(CS(=O)(=O)N[C@@H](C)C(=O)OC)S(=O)(=O)N1C` (some centres undefined), the Ratio in assay [1] amounted to 1050 M⁻¹ s⁻¹. For the same molecule, the outcome in assay [2] and in assay [3] was inactive. In addition, the Activity result (in the assay filed under Bos taurus [4]; in assay [5]) was “tde” throughout.
`CCCC1C(=O)N(CS(=O)(=O)N[C@@H](CCC)C(=O)OC)S(=O)(=O)N1C` (some centres undefined): the Ratio in assay [1] worked out at 34600 M⁻¹ s⁻¹; in the assay filed under Bos taurus [6] it was 19. Moreover, the result in assay [2] and in assay [3] was inactive. Besides, the Activity entry (in the assay filed under Bos taurus [4]; in assay [5]) was “tde” each time.
